Series [1] deals with Aspergillus fumigatus. In words: Antimicrobial activity against Aspergillus fumigatus RCMB 02568 after 48 hrs by serial dilution method. The settings on record: RCMB 02568, 48 h. The class given is functional. A digest of the protocol: (§1)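 Serial twofold dilution in microtiter plates starting from a 100 mmol stock in DMSO; final concentrations 125 down to 0.12 […]. Incubated at 28°C and read on a microplate reader after 48 h. Amphotericin B was the reference. Run in triplicate, with the average taken. MIC was the lowest concentration inhibiting growth.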

Series [2] relates to Aspergillus fumigatus. As to the kind of experiment: Antimicrobial activity against Aspergillus fumigatus RCMB 02568 assessed as diameter of zone inhibition at 100 ug/ml after 48 hrs by agar well diffusion assay. The class given is functional. To be noted: for zone of inhibition at 100 µg/mL: RCMB 02568, 48 h, read-out: DIZ. In a few lines: (§2)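 Agar well diffusion on malt agar plates seeded with the fungus, using 1 cm wells. Plates were held at 4°C for 1 h for diffusion, then incubated at 28°C. Inhibition zone diameters were measured at 48 h. Amphotericin B was the positive control. Run in triplicate, with the mean zone reported.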
Background: Agar diffusion results depend on both activity and mobility in agar.

The test system of series [3] is Candida albicans. As to the kind of experiment: Antimicrobial activity against Candida albicans RCMB 05036 assessed as diameter of zone inhibition at 100 ug/ml after 48 hrs by agar well diffusion assay. The format is functional. To be noted: for zone of inhibition at 100 µg/mL: RCMB 05036, 48 h, read-out: DIZ. A digest of the protocol: as §2
The test system of series [4] is Streptococcus pneumoniae. In words: Antimicrobial activity against Streptococcus pneumoniae RCMB 010010 assessed as diameter of zone inhibition at 100 ug/ml after 24 hrs by agar well diffusion assay. The format is functional. The settings on record: RCMB 010010, 24 h, read-out: DIZ. A digest of the protocol: (§3)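 Agar well diffusion on nutrient agar plates seeded with the bacterium, using 1 cm wells. Plates were held at 4°C for 1 h for diffusion, then incubated at 37°C. Inhibition zone diameters were measured at 24 h. Ciprofloxacin was the positive control. Run in triplicate, with the mean zone reported.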

Series [5] concerns Staphylococcus aureus. As to the kind of experiment: Antimicrobial activity against Staphylococcus aureus RCMB 010028 assessed as diameter of zone inhibition at 100 ug/ml after 24 hrs by agar well diffusion assay. The class given is functional. To be noted: RCMB 010028, 24 h, read-out: DIZ. In a few lines:
as §3

The subject of series [6] is Escherichia coli. In words: Antimicrobial activity against Escherichia coli RCMB 010052 assessed as diameter of zone inhibition at 100 ug/ml after 24 hrs by agar well diffusion assay. The class given is functional. The settings on record: for zone of inhibition at 100 µg/mL: RCMB 010052, 24 h, read-out: DIZ. A digest of the protocol: as §3
Series [7] has as its system Candida albicans. As to the kind of experiment: Antimicrobial activity against Candida albicans RCMB 05036 after 48 hrs by serial dilution method. The format is functional. To be noted: RCMB 05036, 48 h. A digest of the protocol: as §1
Series [8] deals with Streptococcus pneumoniae. As to the kind of experiment: Antimicrobial activity against Streptococcus pneumoniae RCMB 010010 after 24 hrs by serial dilution method. The format is functional. To be noted: RCMB 010010, 24 h. A digest of the protocol: (§4)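 Serial twofold dilution in microtiter plates starting from a 100 mmol stock in DMSO; final concentrations 125 down to 0.12 […]. Incubated at 37°C and read on a microplate reader after 24 h. Ciprofloxacin was the reference. Run in triplicate, with the average taken. MIC was the lowest concentration inhibiting growth.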

Series [9] concerns Staphylococcus aureus. As to the kind of experiment: Antimicrobial activity against Staphylococcus aureus RCMB 010028 after 24 hrs by serial dilution method. The format is functional. To be noted: RCMB 010028, 24 h. In a few lines:
as §4

Series [10] deals with Escherichia coli. In words: Antimicrobial activity against Escherichia coli RCMB 010052 after 24 hrs by serial dilution method. The class given is functional. The settings on record: RCMB 010052, 24 h. In a few lines: as §4
The test system of series [11] is Mycobacterium tuberculosis. As to the kind of experiment: Antimycobacterial activity against Mycobacterium tuberculosis RCMB 010126 clinical isolate after 7 days by MABA. The format is functional. A digest of the protocol:
(§5)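 Inoculum from fresh LJ culture resuspended in 7H9-S broth with casitone, glycerol and OADC, adjusted to McFarland No. 1 and diluted 1:20. Serial two-fold compound dilutions in 7H9-S; isoniazid reference. Incubated 7 days at 37°C in air, then Alamar blue added and incubated overnight. Percent inhibition = 1 − (test well/growth-control mean) × 100; MIC = lowest concentration preventing blue-to-pink change.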
On the technique in general: The colour change of resazurin is a common sign of viable cells or microbes.

Series [12] relates to Mycobacterium tuberculosis. In words: Antimycobacterial activity against Mycobacterium tuberculosis RCMB 010126 clinical isolate assessed as inhibition zone after 7 days by MABA. The format is functional. A digest of the protocol: as §5
In the next series the test system is WI-38. In words: Cytotoxicity against human WI38 cells assessed as reduction in cell viability after 24 hrs by crystal violet staining-based colorimetric method. To be noted: WI-38, 24 h. In a few lines: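 WI-38 cells were grown in DMEM with 10% FBS at 37°C and 5% CO2, then seeded at 1×10^4 cells/well. Serial twofold dilutions were added, three wells per concentration. Viability was read by crystal violet stain, solubilised in 30% acetic acid, at 490 nm. Run in triplicate. IC50 was estimated from dose-response plots.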

The nature of series [13]: Selectivity index, ratio of IC50 for human WI38 cells to MIC for Mycobacterium tuberculosis RCMB 010126 clinical isolate. The format is toxicity. The settings on record: read-out: Selectivity Index. In a few lines: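 WI-38 human lung fibroblasts grown in DMEM with 10% FBS at 37°C and 5% CO2, seeded at 1×10^4 cells/well, and exposed to serial two-fold dilutions in triplicate. Viability read by crystal violet stain at 490 nm. IC50 taken from dose-response plots. Ratio uses this IC50 against the MABA MIC for M. tuberculosis.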

Series [14] deals with Pseudomonas aeruginosa. To be noted: RCMB 010043, 100 ug/ml.
Series [15] has as its system Pseudomonas aeruginosa. The settings on record: RCMB 010043.
Setting [16] is: Mycobacterium tuberculosis, RCMB 010126, 168 h.

This is an account of results in ChEMBL document CHEMBL4130356, “Design, synthesis and 2D QSAR study of novel pyridine and quinolone hydrazone derivatives as potential antimicrobial and antitubercular agents” (Eur J Med Chem, 2017).

Values after ≈ are worked out from the molar mass of the structure shown. Active and inactive are the calls of the source.

Regarding `COc1ccc(/C=N/NC(=O)c2ccc(-c3cccc(Cl)c3)nc2C)cc1`, the MIC – broadly, the smallest concentration in the dilution series that meets the test's criterion for growth inhibition – in the series with Aspergillus fumigatus [1] was 1.95 µg/mL (≈ 5.13 µM); with Candida albicans [7], 7.81 µg/mL (≈ 20.6 µM); with Streptococcus pneumoniae [8], 3.9 µg/mL (≈ 10.3 µM); in the series on Staphylococcus aureus [9] it was 3.9 µg/mL (≈ 10.3 µM); with Escherichia coli [10], 3.9 µg/mL (≈ 10.3 µM); in series [11] (setting [16]), 1.56 µg/mL (≈ 4.11 µM). Moreover, the zone of inhibition at 100 µg/mL with Aspergillus fumigatus [2] was found to be 20.6 mm; in the series with Candida albicans [3], 18.2 mm; with Streptococcus pneumoniae [4], 20.9 mm; with Staphylococcus aureus [5], 19.6 mm; in the series on Escherichia coli [6] it was 20.3 mm. The “inhibition zone (IZ)” value in series [12] is given as 60.42 mm. Moreover, the IC50 (usually the point on the concentration scale where inhibition reaches its midpoint) in the series with WI-38 was 500 µg/mL (≈ 1320 µM). Moreover, the selectivity ratio in series [13] is 321. The DIZ result in the series on Pseudomonas aeruginosa [14] was “inactive”. In addition, the MIC result in the series on Pseudomonas aeruginosa [15] is “inactive”.
For `Cc1ccc(/C=N/NC(=O)c2ccc(-c3cccc(Cl)c3)nc2C)cc1`, the “diameter of the inhibition zone (DIZ)” value in the series with Aspergillus fumigatus [2], in the series on Candida albicans [3] and in the series with Escherichia coli [6] was “inactive” each time. The zone of inhibition at 100 µg/mL in the series with Streptococcus pneumoniae [4] is 13.6 mm; in the series on Staphylococcus aureus [5] it was 12.6 mm. For the same molecule, in series [11] (setting [16]), the MIC was found to be 1.56 µg/mL (≈ 4.29 µM). In addition, the “inhibition zone (IZ)” value in series [12] is 61.24 mm. Also, the IC50 in the series on WI-38 was determined as 500 µg/mL (≈ 1370 µM). The selectivity ratio in series [13] turned out to be 321. The DIZ result in the series on Pseudomonas aeruginosa [14] is “inactive”.
`COc1ccc(/C=N/NC(=O)c2ccc(-c3cccc(Cl)c3)nc2C)cc1OC`: the minimum inhibitory concentration (MIC) was determined as 3.9 µg/mL (≈ 9.52 µM) with Aspergillus fumigatus [1]; 15.6 µg/mL (≈ 38.1 µM) in the series on Candida albicans [7]; 3.9 µg/mL (≈ 9.52 µM) against Streptococcus pneumoniae [8]; 7.81 µg/mL (≈ 19.1 µM) against Staphylococcus aureus [9]; 1.95 µg/mL (≈ 4.76 µM) in the series on Escherichia coli [10]; 0.78 µg/mL (≈ 1.9 µM) in [11] (setting [16]). The zone of inhibition at 100 µg/mL with Aspergillus fumigatus [2] was 19.3 mm; in the series with Candida albicans [3] it was 17.2 mm; in the series with Streptococcus pneumoniae [4], 19.6 mm; in the series on Staphylococcus aureus [5] it was 17.9 mm; in the series on Escherichia coli [6] it was 21.6 mm. For the same molecule, in series [11], the “-logMIC” value worked out at 0.1079. In [12], the “inhibition zone (IZ)” value worked out at 73.58 mm. In addition, the IC50 in the series with WI-38 was 168 µg/mL (≈ 410 µM). For the same molecule, the selectivity ratio in series [13] is 215. In the series with Pseudomonas aeruginosa [14], the DIZ result is “inactive”. Moreover, in the series on Pseudomonas aeruginosa [15], the MIC entry was “inactive”.
In the case of `O=C(N/N=C/c1ccc(Cl)cc1)c1c[nH]c2ccc(Cl)cc2c1=O`, the MIC in the series on Aspergillus fumigatus [1] turned out to be 31.2 µg/mL (≈ 86.8 µM); against Candida albicans [7], 62.5 µg/mL (≈ 174 µM); in the series with Streptococcus pneumoniae [8], 15.6 µg/mL (≈ 43.4 µM); against Staphylococcus aureus [9], 31.2 µg/mL (≈ 86.8 µM); against Escherichia coli [10] it was 1.95 µg/mL (≈ 5.41 µM); in [11] (setting [16]), 99.8 µg/mL (≈ 277 µM). For the same molecule, the zone of inhibition at 100 µg/mL turned out to be 16.3 mm in the series on Aspergillus fumigatus [2]; 13.6 mm in the series on Candida albicans [3]; 17.3 mm with Streptococcus pneumoniae [4]; 15.3 mm in the series on Staphylococcus aureus [5]; 20.6 mm with Escherichia coli [6]. For the same molecule, the “inhibition zone (IZ)” value in series [12] came out at 17.8 mm. For the same molecule, in the series with Pseudomonas aeruginosa [14], the DIZ result was “inactive”. Moreover, the MIC entry in the series on Pseudomonas aeruginosa [15] is “inactive”.
For the molecule `COc1ccc(/C=N/NC(=O)c2c[nH]c3cc(Cl)ccc3c2=O)cc1OC`, the MIC with Aspergillus fumigatus [1] came to 3.9 µg/mL (≈ 10.1 µM); against Candida albicans [7] it was 31.2 µg/mL (≈ 81 µM); in the series with Streptococcus pneumoniae [8], 15.6 µg/mL (≈ 40.5 µM); in the series on Staphylococcus aureus [9], 1.95 µg/mL (≈ 5.05 µM); in the series with Escherichia coli [10], 3.9 µg/mL (≈ 10.1 µM). Also, the zone of inhibition at 100 µg/mL in the series with Aspergillus fumigatus [2] worked out at 20.3 mm; in the series with Candida albicans [3], 16.2 mm; with Streptococcus pneumoniae [4], 17.3 mm; in the series on Staphylococcus aureus [5] it was 20.6 mm; in the series with Escherichia coli [6], 20.3 mm. In addition, the MIC result (in series [11]; with Pseudomonas aeruginosa [15]) was “inactive” each time. For the same molecule, the “inhibition zone (IZ)” value in [12] is “inactive”. In addition, the DIZ entry with Pseudomonas aeruginosa [14] is “inactive”.
